Source: PMC11500731 (RSC Advances, 2024)
Where two headings read alike, the source gives them in different places.

Key:
[1] = test system: HEPG2; assay: Cytotoxicity assay; type: cell-based, human; conditions: read-out: IC50 (50% inhibitory concentration), HEPG2
Procedure, shortened: (§1)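 HepG2 cells (DMEM) or MCF-7 cells (RPMI-1640), each with 10% FBS, at 37 °C and 5% CO2. Cells were trypsinised, counted by trypan blue and seeded at 2.5 × 10^3 cells/well overnight. Test compound at 100, 50, 25, 12.5, 6.25 and 0 μM in 1% FBS medium, quadruplicate, 48 h. Adherent cells stained with 0.02% crystal violet, washed with water, dye dissolved in 1% SDS, A595. IC50 by linear regression of concentration against inhibition rate.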

[2] = biological target: SARS-CoV-2 3CL protease (Severe acute respiratory syndrome coronavirus 2, UniProt P0DTD1); assay: In vitro inhibitory activity assay of 3CL protease; type: biochemical; conditions: read-out: inhibitory activity against 3CL protease
[3] = test system: MCF-7; assay: Cytotoxicity assay; type: cell-based, human; conditions: read-out: IC50 (50% inhibitory concentration), MCF-7
Procedure, shortened: as §1

[4] = test system: HEPG2.2.15; assay: Cytotoxicity assay; type: cell-based; conditions: read-out: IC50 (50% inhibitory concentration), HEPG2.2.15; human hepatocellular carcinoma, HBV transformed, 48 hours, 1% FBS, mean ± SD
Procedure, shortened: (§2)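 Cells grown at 37 °C, 5% CO2 with 10% FBS (HepG2.2.15 in DMEM; MDA-MB-231 in DMEM/F12 1:1) and trypsinised and trypan blue-counted 24 h before. Seeded at 2.5 × 10^3 per well overnight, then exposed in quadruplicate to 100–6.25 μM plus 0 μM in 1% FBS medium for 48 h. Crystal violet stain, water wash, SDS solubilisation, A595. IC50 from linear regression of concentration against inhibition rate.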

[5] = test system: MDA-MB-231; assay: Cytotoxicity assay; type: cell-based; conditions: read-out: IC50 (50% inhibitory concentration), MDA-MB-231; human breast cancer, 48 hours, 1% FBS, mean ± SD
Procedure, shortened: as §2

[6] = human hepatocellular carcinoma, 48 hours, 1% FBS, mean ± SD
[7] = human breast cancer, 48 hours, 1% FBS, mean ± SD

| Compound | IC50 ([1]; Homo sapiens, HepG2, 48 h) [µM] | inhibition at 50 µM [2] [%] | IC50 ([3]; Homo sapiens, MCF7, 48 h) [µM] | IC50 [1, 6] [µM] | IC50 [4] [µM] | IC50 [3, 7] [µM] | IC50 [5] [µM] |
| --- | --- | --- | --- | --- | --- | --- | --- |
| O=C(Cn1cnc2ccccc2c1=O)Nc1ccc(O)cc1[N+](=O)[O-] [4a, N-(4-Hydroxy-2-nitrophenyl)-2-(4-oxoquinazolin-3(4H)-yl)acetamide] | > 100 | > 50 | > 100 |  |  |  |  |
| COc1ccc(NC(=O)Cn2cnc3ccccc3c2=O)c(N)c1 [4g, N-(2-Amino-4-methoxyphenyl)-2-(4-oxoquinazolin-3(4H)-yl)acetamide] | > 100 |  | > 100 |  |  |  |  |
| O=C(Cn1cnc2ccccc2c1=O)Nc1ccccc1O [4e, N-(2-Hydroxyphenyl)-2-(4-oxoquinazolin-3(4H)-yl)acetamide] | 54.9 ± 15.2 |  | > 100 |  |  |  |  |
| O=C(Cn1cnc2ccccc2c1=O)Nc1nccs1 [4i, 2-(4-Oxoquinazolin-3(4H)-yl)-N-(thiazol-2-yl)acetamide] | 47.7 ± 16.2 |  | > 100 |  |  |  |  |
| O=C(Cn1cnc2ccccc2c1=O)NCc1cccnc1 [4h, 2-(4-Oxoquinazolin-3(4H)-yl)-N-(pyridin-3-ylmethyl)acetamide] | 51.4 ± 10.2 |  | 58.2 ± 8.04 |  |  |  |  |
| 3-(((1-(2-Hydroxyethyl)-5-nitro-1H-benzo[d]imidazole-2-yl)methyl)thio)-2-(pyridin-3-ylmethyl)isoquinolin-1(2H)-one [9c] |  |  |  | > 100 | > 100 | > 100 | > 100 |
| O=c1c2ccccc2nc(S)n1Cc1cccnc1 [compound 5, 2-Mercapto-3-(pyridin-3-ylmethyl)quinazolin-4(3H)-one] | > 100 |  | > 100 |  |  |  |  |
| 3-(((1H-Benzo[d]imidazole-2-yl)methyl)thio)-2-(pyridin-3-ylmethyl)isoquinolin-1(2H)-one [9a] |  |  |  | > 100 | > 100 | > 100 | > 100 |
| COc1ccc(NC(=O)Cn2cnc3ccccc3c2=O)c([N+](=O)[O-])c1 [4c, N-(4-methoxy-2-nitrophenyl)-2-(4-oxoquinazolin-3(4H)-yl)acetamide] | > 100 | > 50 | > 100 |  |  |  |  |
| O=C(Cn1cnc2ccccc2c1=O)Nc1ncccc1O [4f, N-(3-Hydroxypyridin-2-yl)-2-(4-oxoquinazolin-3(4H)-yl)acetamide] | > 100 |  | > 100 |  |  |  |  |
| O=C(Cn1cnc2ccccc2c1=O)Nc1cc(Cl)ccc1O [4b, N-(5-Chloro-2-hydroxyphenyl)-2-(4-oxoquinazolin-3(4H)-yl)acetamide] | > 100 |  | > 100 |  |  |  |  |
| Cc1ccc(NC(=O)Cn2cnc3ccccc3c2=O)c(O)c1 [4d, N-(2-Hydroxy-4-methylphenyl)-2-(4-oxoquinazolin-3(4H)-yl)acetamide] | > 100 |  | > 100 |  |  |  |  |
